Calls of active or inactive are those of the source. The rule behind the calls is not given here. Residues, ends and D or L forms follow the SMILES beside them. *: point of attachment. Succinyl(O17-estradiol) = C[C@]12CC[C@@H]3c4ccc(O)cc4CC[C@H]3[C@@H]1CC[C@@H]2OC(=O)CCC(=O)*

Data set [1] is described as follows: Stability in presence of pepsin at 37 degC after 90 mins. The data set is classed as ADME. To be noted: isolated protein, 1.5 h.
For data set [2], the system named is Mus musculus. The experiment in a line: Antiosteoporosis activity in ovariectomized ICR mouse assessed as calcium level in serum at 110.3 nmol/kg, po treated for 4 weeks measured after 1 day of last treatment by o-methyl-phenolphthalein method. The data set is classed as functional. The essentials:
(§1)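 Ovariectomized female mice dosed orally with 110.3 nmol/kg in 0.5% carboxymethylcellulose once daily for 4 weeks, starting day 5 after surgery. Blood taken from the orbit the day after the last dose, stood 30 min, centrifuged 3000g for 20 min, serum stored at −20 °C. Calcium read by o-methylphenolphthalein complexone; phosphorus by molybdenum blue.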

For data set [3], the system named is Mus musculus. The data set can be described thus: Antiosteoporosis activity in ovariectomized ICR mouse assessed as phosphorous level in serum at 110.3 nmol/kg, po treated for 4 weeks measured after 1 day of last treatment by molybdenum blue method. The data set is classed as functional. The essentials: as §1
In data set [4] the test system is Mus musculus. The data set can be described thus: Antiosteoporosis activity in ovariectomized ICR mouse assessed as weight of dry femur at 110.3 nmol/kg, po treated for 4 weeks measured after 1 day of last treatment. The data set is classed as functional. Summed up:
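Left femur taken the day after the last dose, cleaned of muscle, length measured, defatted in chloroform–methanol (2:1, 2×3 h), dried 120 °C 6 h and weighed, ashed 800 °C 8 h and weighed. Mineral content = ash/dry weight; femur ash dissolved in 6 N HCl, diluted, calcium by o-methylphenolphthalein complexone. n = 12.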

For data set [5], the system named is Mus musculus. The experiment in a line: Antiosteoporosis activity in ovariectomized ICR mouse assessed as weight of femur ash at 110.3 nmol/kg, po treated for 4 weeks measured after 1 day of last treatment. Type of data set: functional. Summed up:
(§2)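 Female mice, ovariectomized (sham: laparotomy only); from day 5 post-surgery dosed orally once daily with 110.3 nmol/kg in 0.2 ml 0.5% carboxymethylcellulose for 4 weeks (vehicle to OVX/sham). Left femur taken the day after the last dose, cleaned of muscle, length measured, defatted in chloroform–methanol (2:1, 2×3 h), dried 120 °C 6 h and weighed, ashed 800 °C 8 h and weighed. Mineral content = ash/dry weight; femur ash dissolved in 6 N HCl, diluted, calcium by o-methylphenolphthalein complexone. n = 12.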

The test system of data set [6] is Mus musculus. The experiment in a line: Antiosteoporosis activity in ovariectomized ICR mouse assessed as length of femur at 110.3 nmol/kg, po treated for 4 weeks measured after 1 day of last treatment. The data set is classed as functional. Summed up: as §2
In data set [7] the test system is Mus musculus. The experiment in a line: Antiosteoporosis activity in ovariectomized ICR mouse assessed as calcium content in femur at 110.3 nmol/kg, po treated for 4 weeks measured after 1 day of last treatment by o-methyl-phenolphthalein. Type of data set: functional. The essentials: as §2
Data set [8] deals with Mus musculus. The data set can be described thus: Antiosteoporosis activity in ovariectomized ICR mouse assessed as phosphorous content in femur at 110.3 nmol/kg, po treated for 4 weeks measured after 1 day of last treatment by molybdenum blue method. Type of data set: functional.
Data set [9] concerns Mus musculus. The experiment in a line: Antiosteoporosis activity in ovariectomized ICR mouse assessed as mineral content in femur at 110.3 nmol/kg, po treated for 4 weeks measured after 1 day of last treatment. The data set is classed as functional. The essentials:
as §2

Data set [10] has as its system Mus musculus. The data set can be described thus: Toxicity in ovariectomized ICR mouse assessed as spleen weight at 110.3 nmol/kg, po treated for 4 weeks measured after 1 day of last treatment. Type of data set: organism-based. To be noted: in vivo, 24 h. The essentials:
(§3)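 OVX mice dosed orally once daily with 110.3 nmol/kg in 0.5% carboxymethylcellulose for 4 weeks. The day after the last dose, mice were anesthetized with pentobarbital (40.0 mg/kg ip) and killed; uteri, lungs, livers and spleens were removed and weighed directly and their morphology noted.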

Data set [11] relates to Mus musculus. The data set can be described thus: Toxicity in ovariectomized ICR mouse assessed as lung weight at 110.3 nmol/kg, po treated for 4 weeks measured after 1 day of last treatment. The data set is classed as organism-based. As to conditions: in vivo, 24 h. The essentials: as §3
The test system of data set [12] is Mus musculus. The experiment in a line: Toxicity in ovariectomized ICR mouse assessed as kidney weight at 110.3 nmol/kg, po treated for 4 weeks measured after 1 day of last treatment. The data set is classed as organism-based. As to conditions: in vivo, 24 h.
Data set [13] relates to Mus musculus. The experiment in a line: Toxicity in ovariectomized ICR mouse assessed as liver weight at 110.3 nmol/kg, po treated for 4 weeks measured after 1 day of last treatment. The data set is classed as organism-based. To be noted: in vivo, 24 h. The essentials: as §3
In data set [14] the test system is Mus musculus. The experiment in a line: Toxicity in ovariectomized ICR mouse assessed as effect on tail bleeding time at 110.3 nmol/kg, po treated for 4 weeks measured after 30 mins of last treatment. As to conditions: in vivo, 0.5 h. The data set is classed as organism-based. The essentials:
(§4)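 OVX mice received 110.3 nmol/kg orally in 0.5% carboxymethylcellulose daily for 4 weeks. At 30 and 90 min after the last dose, a 2 mm tail cut was made with the mouse in a tube holder; blood was blotted every 30 s until bleeding stopped, and the time was recorded as bleeding time.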

For data set [15], the system named is Mus musculus. The data set can be described thus: Toxicity in ovariectomized ICR mouse assessed as effect on tail bleeding time at 110.3 nmol/kg, po treated for 4 weeks measured after 90 mins of last treatment. Type of data set: organism-based. To be noted: in vivo, 1.5 h. The essentials: as §4
Data set [16] concerns Mus musculus. The experiment in a line: Toxicity in ovariectomized ICR mouse assessed as effect on uterine weight at 110.3 nmol/kg, po treated for 4 weeks measured after 1 day of last treatment. The data set is classed as organism-based. As to conditions: in vivo, 24 h. Summed up: as §3
For data set [17], the system named is Mus musculus. The experiment in a line: Antiosteoporosis activity in osteoporotic female mouse at 0.11 umol/kg, po. Type of data set: functional, organism-based. Summed up:
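Dose-finding pre-treatment: series of oral doses given to osteoporotic female mice; ex vivo anti-osteoporosis activity assessed to assign a general dose for all later experiments.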

For data set [18], the system named is Mus musculus. The experiment in a line: Toxicity in osteoporotic female mouse at 0.11 umol/kg, po. The data set is classed as organism-based. To be noted: in vivo.
Data set [19] is filed under the species Mus musculus. The data set can be described thus: Inhibition of ADP-induced platelet aggregation in osteoporotic female mouse by ex vivo platelet aggregation assay. Type of data set: functional, organism-based.
For data set [20], the species on record is Mus musculus. The data set can be described thus: Inhibition of PAF-induced platelet aggregation in osteoporotic female mouse by ex vivo platelet aggregation assay. The data set is classed as functional, organism-based.
The test system of data set [21] is Mus musculus. The experiment in a line: Antiosteoporosis activity in osteoporotic female mouse at 4 umol/kg, po. Type of data set: functional, organism-based.
Data set [22] can be described thus: Stability in presence of pepsin at 37 degC after 4 hrs. The data set is classed as ADME. As to conditions: isolated protein.

`N=C(N)NCCC[C@H](N)C(=O)NCC(=O)N[C@@H](CC(=O)O)C(=O)N[C@@H](Cc1ccccc1)C(=O)O` (H-RGDF-OH): the Stability entry in data set [1] was “Unstable”.

For `C[C@]12CC[C@@H]3c4ccc(O)cc4CC[C@H]3[C@@H]1CC[C@@H]2OC(=O)CCC(=O)N[C@@H](CCCNC(=N)N)C(=O)NCC(=O)N[C@@H](CC(=O)O)C(=O)N[C@@H](Cc1ccccc1)C(=O)N[C@@H](CCCNC(=N)N)C(=O)NCC(=O)N[C@@H](CC(=O)O)C(=O)N[C@@H](Cc1ccccc1)C(=O)O` ({Succinyl(O17-estradiol)}-RGDFRGDF-OH), the Activity turned out to be 3.01 mM in the data set with Mus musculus [2]; 3.01 mM with Mus musculus [3]; 56.6 mg in the data set on Mus musculus [4]; 36.87 mg in the data set on Mus musculus [5]; 1.64 cm in the data set on Mus musculus [6]; 64.36% in the data set with Mus musculus [7]. For the same compound, the Activity in the data set on Mus musculus [8] was 21.56%; in the data set on Mus musculus [9], 0.625%; in the data set with Mus musculus [10] it was 0.135 g; in the data set with Mus musculus [11], 0.109 g; in the data set with Mus musculus [12] it was 0.16 g; in the data set with Mus musculus [13] it was 1.266 g. For the same compound, the Activity with Mus musculus [16] is listed as 0.06 g; in the data set with Mus musculus [18] it was “Non-toxic”. The Time in the data set on Mus musculus [14] stood at 584 s; in the data set with Mus musculus [15] it was 571 s. Besides, the outcome in the data set with Mus musculus [17] was Active.

Regarding `C[C@]12CC[C@@H]3c4ccc(O)cc4CC[C@H]3[C@@H]1CC[C@@H]2OC(=O)CCC(=O)N[C@@H](CCCNC(=N)N)C(=O)NCC(=O)N[C@@H](CC(=O)O)C(=O)N[C@@H](CO)C(=O)N[C@@H](CCCNC(=N)N)C(=O)NCC(=O)N[C@@H](CC(=O)O)C(=O)N[C@@H](CO)C(=O)O` ({Succinyl(O17-estradiol)}-RGDSRGDS-OH), the Activity in the data set with Mus musculus [2] is reported as 3 mM; in the data set with Mus musculus [3], 2.6 mM; in the data set with Mus musculus [4], 56.41 mg; in the data set with Mus musculus [5] it was 36.48 mg; in the data set with Mus musculus [6], 1.665 cm; in the data set on Mus musculus [7] it was 65.16%. The Activity in the data set on Mus musculus [8] was 21.4%; with Mus musculus [9], 0.625%; in the data set on Mus musculus [10] it was 0.149 g; in the data set with Mus musculus [11], 0.116 g; with Mus musculus [12], 0.174 g; in the data set with Mus musculus [13], 1.479 g. The Activity with Mus musculus [16] was determined as 0.065 g. Also, the Time with Mus musculus [14] was 562 s; in the data set on Mus musculus [15] it was 556 s.

For `CC(C)[C@H](NC(=O)[C@H](CC(=O)O)NC(=O)CNC(=O)[C@H](CCCNC(=N)N)NC(=O)CCC(=O)O[C@H]1CC[C@H]2[C@@H]3CCc4cc(O)ccc4[C@H]3CC[C@]12C)C(=O)O` ({Succinyl(O17-estradiol)}-RGDV-OH), the Activity with Mus musculus [2] turned out to be 3.26 mM; with Mus musculus [3], 3.04 mM; in the data set with Mus musculus [4], 54.01 mg; in the data set on Mus musculus [5], 33.7 mg; in the data set with Mus musculus [6], 1.672 cm; in the data set with Mus musculus [7] it was 57.49%. For the same compound, the Activity in the data set on Mus musculus [8] turned out to be 20.14%; with Mus musculus [9], 0.612%; with Mus musculus [10], 0.149 g; in the data set on Mus musculus [11], 0.125 g; in the data set with Mus musculus [12] it was 0.178 g; with Mus musculus [13], 1.55 g. In addition, in the data set on Mus musculus [16], the Activity is 0.064 g. In addition, the Time with Mus musculus [14] is 551 s; with Mus musculus [15], 560 s.

On to H-RGDFRGDF-OH, for which the IC50 in the data set filed under Mus musculus [19] is 0.31 µmol/kg; in the data set listed under Mus musculus [20] it was 0.26 µmol/kg. Besides, the outcome in the data set on Mus musculus [21] was inactive. Also, the Stability entry in data set [22] is “Stable”.
